This passage reports IC50, Activity and inhibition results from ChEMBL document CHEMBL3758140, “Exploring the role of chloro and methyl substitutions in 2-phenylthiomethyl-benzoindole derivatives for 5-LOX enzyme inhibition” (Eur J Med Chem, 2016).

The source made the active and inactive calls. The calls are words filed in the database; no cut-off is given here. Bounds are passed on as bounds.

Assay [1] deals with T1, Polyunsaturated fatty acid 5-lipoxygenase (Homo sapiens, UniProt P09917).
T1 sequence (P09917 whole entry): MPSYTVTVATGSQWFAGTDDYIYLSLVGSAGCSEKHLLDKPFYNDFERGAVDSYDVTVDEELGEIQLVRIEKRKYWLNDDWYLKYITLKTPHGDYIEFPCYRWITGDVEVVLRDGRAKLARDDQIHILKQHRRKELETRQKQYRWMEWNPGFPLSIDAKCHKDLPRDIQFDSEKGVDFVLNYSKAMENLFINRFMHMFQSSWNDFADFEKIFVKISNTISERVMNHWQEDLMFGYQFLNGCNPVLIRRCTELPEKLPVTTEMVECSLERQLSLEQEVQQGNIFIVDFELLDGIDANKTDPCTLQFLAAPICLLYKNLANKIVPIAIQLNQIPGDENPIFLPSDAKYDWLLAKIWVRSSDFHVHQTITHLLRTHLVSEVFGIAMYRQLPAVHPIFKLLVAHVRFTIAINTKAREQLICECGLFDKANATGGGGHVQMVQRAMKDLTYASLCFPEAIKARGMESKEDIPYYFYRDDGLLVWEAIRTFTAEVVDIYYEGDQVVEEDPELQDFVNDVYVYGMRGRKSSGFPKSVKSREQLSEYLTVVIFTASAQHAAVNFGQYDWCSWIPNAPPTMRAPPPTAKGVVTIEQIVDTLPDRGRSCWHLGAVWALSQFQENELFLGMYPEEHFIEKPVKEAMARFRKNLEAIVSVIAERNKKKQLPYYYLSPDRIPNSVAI
The assay can be described thus: Inhibition of human recombinant 5-LOX expressed in Escherichia coli BL21 using arachidonic acid as substrate assessed as LTB4 formation preincubated for 15 mins measured after 10 mins by HPLC analysis. A digest of the protocol:
(§1)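 Human recombinant 5-LOX expressed in E. coli BL21 (pT3-5LO) at 37 °C, purified, and used immediately. 0.5 µg enzyme in PBS/EDTA preincubated with compound for 15 min at 4 °C, then prewarmed 30 s at 37 °C. Reaction started with 2 mM CaCl₂ plus 20 µM arachidonic acid, run 10 min at 37 °C, and metabolites analyzed by HPLC. Mean ± S.E.M., n = 3–4.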

The target of assay [2] is T1, Polyunsaturated fatty acid 5-lipoxygenase. The assay can be described thus: Inhibition of 5-LOX in human intact polymorphonuclear leukocytes preincubated for 15 mins with CaCl2, A23187 measured after 10 mins by HPLC analysis. A digest of the protocol:
(§2)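 Human PMNL isolated from blood of healthy adult donors. 5 × 10⁶ cells in 1 ml PG buffer preincubated with compound for 15 min at 37 °C, then stimulated with 1 mM CaCl₂ plus 2.5 µM A23187. After 10 min at 37 °C, stopped with methanol, centrifuged, and supernatant products analyzed by HPLC. Mean ± S.E.M., n = 3–4.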

In assay [3] the test system is Mus musculus. Briefly: Antiinflammatory activity in ICR mouse assessed as reduction in carrageenan-induced paw oedema volume at 1 to 4 mg/kg, ip administered 30 mins before carrageenan challenge measured after 2 to 4 hrs by hydroplethysmometer relative to vehicle-treated control. The format is functional, organism-based. The essentials: (§3)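 Male ICR mice, 8 weeks, housed 5 per cage with 12:12 h light:dark cycle, 22 ± 1 °C, 60 ± 10% humidity, acclimatized at least 1 week. Compounds given i.p. (1–4 mg/kg; zileuton reference 20 mg/kg) 30 min before intraplantar carrageenan. Hind paw volume increase (oedema) followed for 6 h versus vehicle-treated group. Mean ± SEM, n = 6–8 per group.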
For orientation: In the carrageenan paw model, swelling and tenderness develop within hours.

Assay [4] concerns Mus musculus. The assay can be described thus: Antiinflammatory activity in ICR mouse assessed as reduction in carrageenan-induced paw oedema volume at 4 mg/kg, ip administered 30 mins before carrageenan challenge measured after 4 hrs by hydroplethysmometer. It is filed as functional. Details: scale not given: the % may be the effect or the level left. The essentials:
as §3

For the next assay, the target named is T2, Prostaglandin E synthase (Homo sapiens, UniProt O14684).
T2 sequence (O14684 whole entry): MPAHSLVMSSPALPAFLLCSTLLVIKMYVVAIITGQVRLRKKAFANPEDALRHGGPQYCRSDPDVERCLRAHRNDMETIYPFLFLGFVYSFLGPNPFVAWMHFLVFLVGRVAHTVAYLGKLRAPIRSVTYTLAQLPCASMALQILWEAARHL
The assay can be described thus: Inhibition of IL-1beta-activated m-PGES-1 in microsome of human A549 cells assessed as PGE2 formation preincubated for 15 mins followed by PGH2 addition measured after 1 min by RP-HPLC analysis. The format is cell-based. A digest of the protocol: (§4)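 Microsomes from A549 cells prepared by sonication and differential centrifugation (10,000 g, then 174,000 g), stored at −80 °C. Diluted in 0.1 M potassium phosphate pH 7.4 with 2.5 mM glutathione and preincubated with compound (DMSO vehicle, 1% final) 15 min at 4 °C. Started with 20 µM PGH₂ (final), run 1 min at 4 °C, stopped with FeCl₂/citric acid plus 11β-PGE₂ internal standard. PGE₂ isolated by C18 SPE and quantified by RP-HPLC with UV at 195 nm. IC50 from three determinations at 0.1, 1 and 10 µM.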

The target in assay [5] is T3, Polyunsaturated fatty acid 5-lipoxygenase (Homo sapiens) (UniProt P09917).
T3 sequence (whole entry): T1 sequence (P09917 whole entry)
The assay can be described thus: Inhibition of human recombinant 5-LOX expressed in Escherichia coli BL21 using arachidonic acid as substrate assessed as remaining enzyme activity by measuring LTB4 formation at 10 uM preincubated for 15 mins measured after 10 mins by HPLC analysis. The essentials:
as §1

In assay [6] the target is T3, Polyunsaturated fatty acid 5-lipoxygenase (Homo sapiens). The assay can be described thus: Inhibition of 5-LOX in human intact polymorphonuclear leukocytes assessed as remaining enzyme activity at 10 uM preincubated for 15 mins with CaCl2, A23187 measured after 10 mins by HPLC analysis. The essentials: as §2
The target is the same in assay [7]. Briefly: Inhibition of human recombinant 5-LOX expressed in Escherichia coli BL21 using arachidonic acid as substrate assessed as remaining enzyme activity by measuring LTB4 formation at 1 uM preincubated for 15 mins measured after 10 mins by HPLC analysis. The essentials: as §1
The target in assay [8] is T4, Prostaglandin E synthase (Homo sapiens) (UniProt O14684).
T4 sequence (whole entry): T2 sequence (O14684 whole entry)
Briefly: Inhibition of IL-1beta-activated m-PGES-1 in microsome of human A549 cells assessed as PGE2 formation at 10 uM preincubated for 15 mins followed by PGH2 addition measured after 1 min by RP-HPLC analysis. It is filed as cell-based. The essentials:
as §4

Assay [9] deals with T4, Prostaglandin E synthase (Homo sapiens). The assay can be described thus: Inhibition of IL-1beta-activated m-PGES-1 in microsome of human A549 cells assessed as remaining enzyme activity by measuring PGE2 formation at 10 uM preincubated for 15 mins followed by PGH2 addition measured after 1 min by RP-HPLC analysis. It is filed as cell-based. The essentials:
as §4

For assay [10], the system named is Mus musculus. Briefly: Antiinflammatory activity in ICR mouse assessed as reduction in carrageenan-induced paw oedema volume at 20 mg/kg, ip administered 30 mins before carrageenan challenge measured after 0 to 6 hrs by hydroplethysmometer. The format is functional. Details: scale not given: the % may be the effect or the level left. A digest of the protocol: as §3

What is called IC50 is the point on the concentration scale where inhibition reaches its midpoint. For `CCOC(=O)c1c(CSc2cc(Cl)cc(Cl)c2)[nH]c2c1cc(O)c1ccccc12`, the figures for the IC50 (in assay [1]; in [2]; on Prostaglandin E synthase) were 220 nM, 240 nM and 13800 nM, respectively. Further, the outcome in the assay on Mus musculus [3] was Active. The Activity in the assay with Mus musculus [4] came to 60%.

For the compound `CCOC(=O)c1c(CSc2ccccc2Cl)n(C)c2c1cc(OC)c1ccccc12`, the IC50 in assay [1] and in assay [2] was more than 10000 nM in each case. Besides, the Activity worked out at 98.7% in assay [5] and 97.6% in [6].

As to `CCOC(=O)c1c(CSc2cccc(Cl)c2)[nH]c2c1cc(O)c1ccccc12`, the IC50 in assay [1] was more than 1000 nM; in assay [2], 257 nM. For the same compound, the Activity in assay [7] is 63.8%.

For the compound `CCOC(=O)c1c(CSc2cccc(Cl)c2Cl)[nH]c2c1cc(O)c1ccccc12`, the IC50 was more than 1000 nM in assay [1] and 657 nM in [2]. Moreover, the Activity in assay [7] stood at 72%.

Regarding `CCOC(=O)c1c(CSc2ccccc2Cl)[nH]c2c1cc(O)c1ccccc12`, the half-inhibitory concentration (IC50) in [1] was 820 nM; in assay [2], 182 nM.

As to `CCOC(=O)c1c(CSc2c(Cl)cccc2Cl)[nH]c2c1cc(O)c1ccccc12`, the IC50 in assay [1] came out at 170 nM; in assay [2], 190 nM; at Prostaglandin E synthase, 1330 nM. In the assay on Mus musculus [3], the outcome was inactive. Moreover, the Activity in the assay on Mus musculus [4] stood at 9.1%.

For `CCOC(=O)c1c(CSc2ccccc2Cl)n(C)c2c1cc(O)c1ccccc12`, the IC50 in [1] and in assay [2] was more than 10000 nM throughout. In addition, the Activity in assay [5] worked out at 81.4%; in [6], 61.9%.

As for `CCOC(=O)c1c(CSc2c(C)cc(C)cc2C)[nH]c2c1cc(O)c1ccccc12`, the IC50 was 200 nM in [1], 370 nM in assay [2] and 1930 nM on Prostaglandin E synthase. For the same compound, the Activity in the assay on Mus musculus [4] was 77.4%.

As to `CCOC(=O)c1c(CSc2ccccc2Cl)n(CC)c2c1cc(OCC)c1ccccc12`, the IC50 in assay [1] and in assay [2] was more than 10000 nM throughout. The Activity in [5] came out at 99.4%; in assay [6], 95.5%.

As to `CCOC(=O)c1c(CSc2ccccc2C)[nH]c2c1cc(O)c1ccccc12`, the IC50 in assay [1] was found to be 330 nM; in assay [2] it was 255 nM.

Turning to `CCOC(=O)c1c(CSc2ccccc2Cl)[nH]c2c1cc(OC)c1ccccc12`, the IC50 came to 1740 nM in assay [1] and 1150 nM in assay [2].

Regarding `CCOC(=O)c1c(CSc2ccc(Cl)c(Cl)c2)[nH]c2c1cc(O)c1ccccc12`, the figures for the IC50 in assay [1] and in [2] were 930 nM and 237 nM, respectively.

In the case of `CCOC(=O)c1c(CSc2ccccc2Cl)[nH]c2c1cc(OCC)c1ccccc12`, the figures for the IC50 in [1] and in [2] were 2040 nM and 1260 nM, respectively.

On to `CCOC(=O)c1c(CSc2c(C)cccc2C)[nH]c2c1cc(O)c1ccccc12`, for which the figures for the IC50 in assay [1] and in assay [2] were more than 1000 nM and 170 nM, respectively. In addition, the Activity in assay [7] came out at 65.9%.

By inhibition is commonly meant the drop in the measured response relative to a control, in per cent. Regarding `CCOC(=O)c1c(CSc2c(C)cc(C)cc2C)n(C)c2ccc(O)cc12`, the Activity was 60.9% in the assay on Mus musculus [4] and 87.3% in assay [9]. Further, the inhibition in assay [8] was 27.8%.

`CCOC(=O)c1c(CSc2cc(C)cc(C)c2)[nH]c2c1cc(O)c1ccccc12`: the IC50 in assay [1] was more than 1000 nM; in assay [2] it was 290 nM. In addition, the Activity in assay [7] was 63%.

Take `CC(c1cc2ccccc2s1)N(O)C(N)=O` (configuration not stated) [ZILEUTON]: the Activity in the assay with Mus musculus [10] came out at 38.2%.
